Compounds with a hit are over-represented: about 2.6% of the library has one in this group of screens.
ASAP1 GAP inh = inhibitors of human ASAP1 ArfGAP activity. Q9ULH1. inhibition, % at 16.5 µM. ASAP1-stimulated ARF1 GTP hydrolysis, GDP FP detection. 0.19% of 360,000 active; in the data active = inhibition above about 25%
ARFGAP1 inhibitor = inhibitors of rat ARFGAP1; Q62848; Arfgap1-stimulated ARF1 GTP hydrolysis, GDP FP detection; inhibition, % at 16.5 µM; 0.26% of 360,000 active;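 active = inhibition above a per-plate limit, mean inhibition of low control wells plus 3 SD, cut at about 25% in these data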
Target sequence (Q62848 1-136 limits assumed): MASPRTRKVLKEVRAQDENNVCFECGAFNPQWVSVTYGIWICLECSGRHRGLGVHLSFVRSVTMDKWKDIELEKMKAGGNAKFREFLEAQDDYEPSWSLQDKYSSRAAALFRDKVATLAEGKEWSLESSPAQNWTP
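Material: rat Arfgap1 GAP domain (His6, aa 1-136), purified enzyme. Also added: human ARF1(Δ1-17)-GTP substrate. Compound dosing: 16.5 µM single point, 1.26% DMSO. Timing: enzyme reaction 120 min at 25 °C after 20 min preincubation. Signal: GDP detection by fluorescence polarization. Read-out basis: percent inhibition of GAP-stimulated GDP formation, scaled between DMSO and no-Arfgap1 medians.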
VIM-2 inh = blocks Pseudomonas aeruginosa VIM-2 metallo-beta-lactamase | purified VIM-2, nitrocefin hydrolysis, epi-absorbance fluorescence | inhibition, % at 5.6 µM | 0.89% of 290,000 active;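 active = inhibition above the mean of all tested compounds plus 3 SD, cutoff set per screening run, cut at about 7.5% in these data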;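 also: red hydrolysis product quenches plate fluorescence so inhibitors raise well fluorescence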
Calb FLC = affects C. albicans growth with fluconazole; C. albicans CaCi-2 + fluconazole, Alamar Blue growth, 48 h; growth inhibition, % (test concentration not listed); 0.57% of 300,000 active;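 active = growth inhibition above about 58% in most replicates, limit read from the data, passing the limit was not always enough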;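 also: all wells also contain fluconazole at 8 µg/ml as a sub-toxic cotreatment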
IMP-1 inh = blocks Pseudomonas aeruginosa IMP-1 metallo-beta-lactamase | inhibition, % at 5.6 µM | purified IMP-1, nitrocefin hydrolysis, epi-absorbance fluorescence | 0.45% of 290,000 active;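 active = inhibition above the mean plus 3 SD of all compounds in the same screening run, cut at about 4.5% in these data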
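System: Purified IMP-1 | Read-out basis: Percent enzyme inhibition | Controls: IMP-1 with DMSO as 0%, enzyme-free DMSO as 100% | Replicates: One well per compound | Doses: 5.6 µM nominal single concentration | Detection: Epi-absorbance fluorescence, 480 nm excitation, 530 nm emission | Incubation: 25 °C, 15 min preincubation, 25 min reaction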
PHOSPHO1 inh = blocks human PHOSPHO1 phosphatase activity; recombinant PHOSPHO1, absorbance phosphatase assay; inhibition, % at 13.3 µM; 1.1% of 290,000 active; AID 1565; in the data active = inhibition above about 60%
Target sequence (Q8TCT1 whole entry, looked up): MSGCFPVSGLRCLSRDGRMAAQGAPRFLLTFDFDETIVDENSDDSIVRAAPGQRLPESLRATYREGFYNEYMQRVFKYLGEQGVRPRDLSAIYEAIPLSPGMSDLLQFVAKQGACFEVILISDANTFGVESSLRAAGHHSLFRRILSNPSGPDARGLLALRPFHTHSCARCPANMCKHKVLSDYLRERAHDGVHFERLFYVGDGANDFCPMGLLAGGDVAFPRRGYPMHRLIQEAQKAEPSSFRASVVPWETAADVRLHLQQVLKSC
Of the large screens only hits and unclear results are named; the others gave an inactive call.

CC(C)CCn1c(=O)c2sccc2n2c(CCCC(=O)N3CCN(c4ccccn4)CC3)nnc12	VIM-2 inh 8.6
COc1cc(CC(=O)Nc2nccs2)cc(OC)c1OC	Calb FLC 106
c1ccc(Nc2cc(Nc3ccccc3)[nH]n2)cc1	PHOSPHO1 inh 68.8
COc1ccc(C(C(=O)NCc2ccccc2)n2c(=O)c(-c3cc4ccccc4[nH]3)nc3ccccc32)cc1 (stereo unspecified)	none (no result: VIM-2 inh, Calb FLC, IMP-1 inh, PHOSPHO1 inh)
CCc1nnc(NC(=O)Cn2ccc(C(F)(F)F)n2)s1	Calb FLC 94.6
Cc1[nH][nH]c(=O)c1[C@@H](c1ccccc1[N+](=O)[O-])C(C#N)C#N	none
CC1(C(=O)CSc2ncn[nH]2)CCC(=O)O1 (stereo unspecified)	PHOSPHO1 inh 92.8 (no result: ASAP1 GAP inh, ARFGAP1 inhibitor)
Cn1c(=O)n(C)c2cc([N+](=O)[O-])c(N3CCN(C(=O)c4ccc(F)cc4)CC3)cc21	PHOSPHO1 inh 60.0
O=C(N[C@H](Cc1ccccc1)C(=O)NCc1ccc2c(c1)OCO2)[C@H]1O[C@@H](n2ccc(=O)[nH]c2=O)[C@H](O)[C@@H]1O	none (no result: VIM-2 inh, Calb FLC, IMP-1 inh, PHOSPHO1 inh)
Cc1[nH]n(C(C)(C)C)c(=O)c1Sc1ccc(Cl)cc1	PHOSPHO1 inh 74.1
CCCC(=O)NC(c1ccc(N(C)C)cc1)c1ccc2cccnc2c1O (stereo unspecified)	Calb FLC 92
CCCCN(CC)CCNC(=O)c1cc2c(-c3ccc(Cl)cc3)nn(C)c2s1	none
CCn1c(=O)c2sccc2n2c(CCCC(=O)N3CCN(c4ccccn4)CC3)nnc12	VIM-2 inh 8.8
COc1cc(CNc2cccc3c2S(=O)(=O)N([C@H](C)c2ccccc2)C[C@@H](COCc2ccccc2)O3)cc(OC)c1OC	none (no result: VIM-2 inh, Calb FLC, IMP-1 inh, PHOSPHO1 inh)
Cc1ccc(S(=O)(=O)c2ncccc2[N+](=O)[O-])cc1	Calb FLC 108
Cc1ccc(C(=O)CCC(=O)N2CCN(c3ccc(F)cc3)CC2)cc1	none
COC(=O)c1ccc2nc(C3CCCCC3)c(Cc3cccc(Cl)c3)n2c1	none (no result: VIM-2 inh, Calb FLC, IMP-1 inh, PHOSPHO1 inh)
Cc1cccc(NC(=O)c2ccc(Cn3cc(C(F)(F)F)ccc3=O)cc2)c1	PHOSPHO1 inh 65
CCNC(=O)N1CCN(c2ccc(N3CCN(C(=O)NCC)[C@@H](C)C3)c(C)c2)[C@H](C)C1	none (no result: VIM-2 inh, Calb FLC, IMP-1 inh, PHOSPHO1 inh)
COC(=O)C1(C)CCCC2(C)C3CCC(C(C)C)C(CO)C3C(CO)CC12 (stereo unspecified)	none (no result: VIM-2 inh, Calb FLC, IMP-1 inh, PHOSPHO1 inh)
CCOc1ccc(CN(C(=O)c2oc3ccccc3c2C)C2CCS(=O)(=O)C2)cc1 (stereo unspecified)	Calb FLC 101
O=S1(=O)N=C(N(CCO)/N=C/c2ccc(Cl)cc2)c2ccccc21	none (no result: PHOSPHO1 inh)
COc1ccccc1NC(=O)CSc1n[nH]c(-c2ccccn2)n1	none
CN(/N=C/c1ccncc1)C1=NS(=O)(=O)c2ccccc21	VIM-2 inh 9.9
COc1ccc(-c2c(C(=O)O)c(C(=O)O)c3n2CCC3)cc1	VIM-2 inh 11
CCOC(=O)C1(N(CC)CC)Sc2cc(C)ccc2NC1=O (stereo unspecified)	none
O=C(NCCNc1ccc2ccccc2c1)c1cccn2c(=O)c3sccc3nc12	VIM-2 inh 8.1 (no result: ASAP1 GAP inh, ARFGAP1 inhibitor)
CCCCn1c(=N)c(S(=O)(=O)c2ccc(Br)cc2)cc2c(=O)n3cccc(C)c3nc21	none
O=C(c1ccc(N2CCOCC2)c([N+](=O)[O-])c1)N1CCCCC1	PHOSPHO1 inh 74.0
COc1ccc(-c2cnc3c(NC=O)cc(-c4ccccc4OC)cn23)cc1OC	none (no result: VIM-2 inh, Calb FLC, IMP-1 inh, PHOSPHO1 inh)
CC(C)(C)C1CCC(OC(=O)C[N+]2(C)CCCC2)CC1 (stereo unspecified)	none
O=C(CC1CCCC1)N[C@H](C(=O)N1CCC[C@H]1C(=O)NCCc1ccccc1Cl)c1ccccc1	none (no result: VIM-2 inh, Calb FLC, IMP-1 inh, PHOSPHO1 inh)
O=C(O)CCCN1C(=O)/C(=C/c2ccc(-c3nc4ccccc4s3)o2)SC1=S	Calb FLC inconclusive, PHOSPHO1 inh 69
COCCCNC(=O)c1nnn2c1nc(N)c1cc(Cl)ccc12	none (no result: VIM-2 inh, Calb FLC, IMP-1 inh, PHOSPHO1 inh)
CCOCCCn1c(=N)c(S(=O)(=O)c2ccccc2)cc2c(=O)n3cc(C)ccc3nc21	VIM-2 inh 11
O=S1(=O)c2cc(Cl)ccc2N2CCC[C@@H]2CN1Cc1ccc(Cl)c(Cl)c1	none (no result: VIM-2 inh, Calb FLC, IMP-1 inh, PHOSPHO1 inh)

Bioassay records as filed in PubChem.
